Assay type in all cases: functional
For assay [1], the system named is Aspergillus niger. Kind of assay: Antifungal activity against Aspergillus niger assessed as inhibition of spore germination at 25 ug/well after 48 hrs by agar well diffusion method. The note with it: for zone of inhibition at 25 µg/disc: read-out: DIZ. In outline:
(§1)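 Well diffusion using 6 mm bored wells loaded with DMSO solutions at three per-well amounts, with a DMSO negative control. Plates were held at 28 °C for 48 h, then zone of inhibition diameter was measured in mm. Runs were in duplicate and averaged.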

Assay [2] concerns Klebsiella pneumoniae. Kind of assay: Antibacterial activity against Klebsiella pneumoniae assessed as growth inhibition at 25 ug/well after 24 hrs by agar well diffusion method. The note with it: for zone of inhibition at 25 µg/disc: read-out: DIZ. An outline of the steps:
(§2)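 Agar well diffusion on […] swabbed with a 24 h broth culture. Samples were dissolved in DMSO and loaded at three per-well amounts into 6 mm wells. Incubation was 37 °C for 24 h, then inhibition zone diameter was read in mm. DMSO served as the negative control. Runs were in duplicate and averaged.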
(In general: In agar diffusion tests the substance spreads into inoculated agar from a disc or well.)

Assay [3] deals with Pseudomonas aeruginosa. Kind of assay: Antibacterial activity against Pseudomonas aeruginosa assessed as growth inhibition at 50 ug/well after 24 hrs by agar well diffusion method. The note with it: for zone of inhibition at 50 µg/disc: read-out: DIZ. In outline: as §2
Assay [4] concerns Staphylococcus aureus. Kind of assay: Antibacterial activity against Staphylococcus aureus assessed as growth inhibition at 100 ug/well after 24 hrs by agar well diffusion method. To be noted: for zone of inhibition at 100 µg/disc: read-out: DIZ. In outline: as §2
The test system of assay [5] is Klebsiella pneumoniae. Nature of the assay: Antibacterial activity against Klebsiella pneumoniae assessed as growth inhibition at 50 ug/well after 24 hrs by agar well diffusion method. To be noted: for zone of inhibition at 50 µg/disc: read-out: DIZ. An outline of the steps:
as §2

Assay [6] relates to Staphylococcus aureus. Nature of the assay: Antibacterial activity against Staphylococcus aureus assessed as growth inhibition at 50 ug/well after 24 hrs by agar well diffusion method. To be noted: for zone of inhibition at 50 µg/disc: read-out: DIZ. In outline: as §2
Assay [7] has as its system Aspergillus niger. Kind of assay: Antifungal activity against Aspergillus niger assessed as inhibition of spore germination at 50 ug/well after 48 hrs by agar well diffusion method. The note with it: for zone of inhibition at 50 µg/disc: read-out: DIZ. In outline:
as §1

Assay [8] deals with Klebsiella pneumoniae. Nature of the assay: Antibacterial activity against Klebsiella pneumoniae assessed as growth inhibition at 100 ug/well after 24 hrs by agar well diffusion method. The note with it: for zone of inhibition at 100 µg/disc: read-out: DIZ. An outline of the steps: as §2
Assay [9] concerns Bacillus subtilis. Nature of the assay: Antibacterial activity against Bacillus subtilis assessed as growth inhibition at 25 ug/well after 24 hrs by agar well diffusion method. To be noted: for zone of inhibition at 25 µg/disc: read-out: DIZ. An outline of the steps: as §2
For assay [10], the system named is Pseudomonas aeruginosa. Nature of the assay: Antibacterial activity against Pseudomonas aeruginosa assessed as growth inhibition at 100 ug/well after 24 hrs by agar well diffusion method. To be noted: for zone of inhibition at 100 µg/disc: read-out: DIZ. An outline of the steps: as §2
The subject of assay [11] is Pseudomonas aeruginosa. Nature of the assay: Antibacterial activity against Pseudomonas aeruginosa assessed as growth inhibition at 25 ug/well after 24 hrs by agar well diffusion method. The note with it: for zone of inhibition at 25 µg/disc: read-out: DIZ. An outline of the steps: as §2
In assay [12] the test system is Bacillus subtilis. Nature of the assay: Antibacterial activity against Bacillus subtilis assessed as growth inhibition at 50 ug/well after 24 hrs by agar well diffusion method. The note with it: for zone of inhibition at 50 µg/disc: read-out: DIZ. In outline: as §2
In assay [13] the test system is Staphylococcus aureus. Nature of the assay: Antibacterial activity against Staphylococcus aureus assessed as growth inhibition at 25 ug/well after 24 hrs by agar well diffusion method. The note with it: for zone of inhibition at 25 µg/disc: read-out: DIZ. In outline:
as §2

In assay [14] the test system is Bacillus subtilis. Nature of the assay: Antibacterial activity against Bacillus subtilis assessed as growth inhibition at 100 ug/well after 24 hrs by agar well diffusion method. The note with it: for zone of inhibition at 100 µg/disc: read-out: DIZ. An outline of the steps:
as §2

Each structure is given as a SMILES string. Calls of active or inactive are those of the source. No cut-off for these calls is given here.

On to `Cc1ccc(-c2c[nH]c(NC3=NN(C(N)=S)[C@@H](c4ccc(C)cc4)C3)n2)cc1`, for which the “growth inhibition (GI)” value in [1], in [2], in assay [3], in assay [4], in assay [5] and in assay [6] was “inactive” throughout. Moreover, the “growth inhibition (GI)” value in assay [8], in assay [9], in assay [10], in assay [11], in assay [12] and in [13] was “inactive” in each case. Also, the “growth inhibition (GI)” value in [14] was “inactive”. Moreover, the zone of inhibition entry in assay [7] was “inactive”.
Take `NC(=S)n1nc(Nc2nc(-c3ccccc3)cs2)cc1-c1ccccc1`: the zone of inhibition at 25 µg/disc in [1] was 17 mm; in [2], 23 mm; in [9] it was 21 mm; in assay [11], 12 mm; in [13] it was 22 mm. In addition, the zone of inhibition at 50 µg/disc in [3] came out at 15 mm; in assay [5], 25 mm; in assay [6], 25 mm; in assay [7], 19 mm; in assay [12] it was 22 mm. Also, the zone of inhibition at 100 µg/disc in [4] stood at 26 mm; in assay [8], 28 mm; in assay [10], 17 mm; in [14] it was 24 mm.
As to `Cc1ccc(-c2csc(Nc3cc(-c4ccc(C)cc4)n(C(N)=S)n3)n2)cc1`, the zone of inhibition at 25 µg/disc in assay [1] was 12 mm; in [2], 11 mm; in assay [9] it was 10 mm; in [13] it was 11 mm. The zone of inhibition at 50 µg/disc stood at 6 mm in assay [3]; 13 mm in [5]; 13 mm in [6]; 13 mm in [7]; 12 mm in [12]. In addition, the zone of inhibition at 100 µg/disc in assay [4] stood at 15 mm; in assay [8], 16 mm; in [10] it was 8 mm; in assay [14] it was 14 mm. Besides, in [11], the “growth inhibition (GI)” value is “inactive”.
Turning to `NC(=S)N1N=C(Nc2nc(-c3ccccc3)co2)C[C@@H]1c1ccccc1`, the “growth inhibition (GI)” value in assay [1], in assay [2], in assay [3], in assay [4], in assay [5] and in assay [6] was “inactive” in each case. Further, the “growth inhibition (GI)” value in assay [8], in assay [9], in assay [10], in assay [11], in assay [12] and in assay [13] was “inactive” throughout. Besides, the “growth inhibition (GI)” value in assay [14] was “inactive”. In addition, the zone of inhibition entry in [7] was “inactive”.
As to `Clc1ccc(-c2coc(Nc3cc(-c4ccc(Cl)cc4)n(-c4nc(-c5ccc(Cl)cc5)cs4)n3)n2)cc1`, the zone of inhibition at 25 µg/disc in assay [1] worked out at 11 mm; in assay [2], 17 mm; in [9], 16 mm; in assay [11], 9 mm; in assay [13] it was 17 mm. The zone of inhibition at 50 µg/disc in [3] was determined as 10 mm; in assay [5] it was 19 mm; in assay [6] it was 18 mm; in [7] it was 12 mm; in assay [12] it was 18 mm. Besides, the zone of inhibition at 100 µg/disc in assay [4] stood at 21 mm; in assay [8] it was 22 mm; in assay [10], 13 mm; in [14], 21 mm.
Consider `Cc1ccc(-c2coc(Nc3cc(-c4ccc(C)cc4)n(C(N)=S)n3)n2)cc1`, for which the “growth inhibition (GI)” value in assay [1], in [2], in assay [3], in assay [6], in assay [9] and in [10] was “inactive” throughout. Moreover, the “growth inhibition (GI)” value in assay [11] and in assay [13] was “inactive” throughout. Further, the zone of inhibition at 100 µg/disc in assay [4] stood at 6 mm; in assay [8], 8 mm; in assay [14] it was 8 mm. In addition, the zone of inhibition at 50 µg/disc in [5] was determined as 7 mm; in [7], 6 mm; in assay [12], 7 mm.
With `Cc1ccc(-c2csc(Nc3cc(-c4ccc(C)cc4)n(-c4nc(-c5ccc(C)cc5)cs4)n3)n2)cc1`, the zone of inhibition at 25 µg/disc came out at 15 mm in [1]; 14 mm in [2]; 14 mm in assay [9]; 7 mm in assay [11]; 14 mm in [13]. Also, the zone of inhibition at 50 µg/disc in assay [3] amounted to 8 mm; in assay [5], 15 mm; in assay [6] it was 15 mm; in assay [7] it was 16 mm; in assay [12], 15 mm. Besides, the zone of inhibition at 100 µg/disc in assay [4] turned out to be 18 mm; in assay [8] it was 18 mm; in assay [10], 11 mm; in assay [14] it was 18 mm.
For the compound `Cc1ccc(-c2coc(NC3=NN(C(N)=S)[C@@H](c4ccc(C)cc4)C3)n2)cc1`, the “growth inhibition (GI)” value in assay [1], in assay [2], in [3], in assay [4], in [5] and in assay [6] was “inactive” in each case. The “growth inhibition (GI)” value in assay [8], in assay [9], in [10], in [11], in assay [12] and in [13] was “inactive” throughout. Also, the “growth inhibition (GI)” value in assay [14] was “inactive”. In addition, the zone of inhibition result in assay [7] was “inactive”.
Turning to `Cc1ccc(-c2coc(Nc3cc(-c4ccc(C)cc4)n(-c4nc(-c5ccc(C)cc5)cs4)n3)n2)cc1`, the zone of inhibition at 25 µg/disc in [1], in assay [2] and in assay [9] was 6 mm in each case. Moreover, the “growth inhibition (GI)” value in assay [3], in assay [10], in assay [11] and in assay [13] was “inactive” each time. Besides, the zone of inhibition at 100 µg/disc in [4] is 8 mm; in [8], 10 mm; in [14], 9 mm. In addition, the zone of inhibition at 50 µg/disc in assay [5] came out at 8 mm; in assay [6] it was 6 mm; in assay [7], 8 mm; in [12], 8 mm.
Turning to `NC(=S)n1nc(Nc2nc(-c3ccccc3)co2)cc1-c1ccccc1`, the zone of inhibition at 25 µg/disc in assay [1] turned out to be 8 mm; in [2] it was 7 mm; in [9] it was 7 mm; in assay [13] it was 6 mm. The “growth inhibition (GI)” value in assay [3], in assay [10] and in assay [11] was “inactive” throughout. Moreover, the zone of inhibition at 100 µg/disc is 10 mm in [4], 12 mm in [8] and 11 mm in assay [14]. Also, the zone of inhibition at 50 µg/disc amounted to 9 mm in assay [5], 8 mm in assay [6], 9 mm in assay [7] and 9 mm in assay [12].
In the case of `NC(=S)n1nc(Nc2nc(-c3ccccc3)c[nH]2)cc1-c1ccccc1`, the zone of inhibition at 25 µg/disc was 19 mm in assay [1]; 19 mm in assay [2]; 18 mm in [9]; 10 mm in [11]; 18 mm in [13]. Further, the zone of inhibition at 50 µg/disc in assay [3] was 12 mm; in assay [5] it was 20 mm; in [6] it was 20 mm; in assay [7], 20 mm; in [12], 20 mm. Moreover, the zone of inhibition at 100 µg/disc was found to be 23 mm in assay [4], 24 mm in [8], 14 mm in [10] and 22 mm in assay [14].

The values are drawn from ChEMBL document CHEMBL3286292, “Synthesis and antimicrobial activity of amine linked bis- and tris-heterocycles” (2014).
